≈ marks a conversion by molar mass, not a printed value.
system: Plasmodium falciparum; test: Antimalarial activity against Plasmodium falciparum NF54 after 36-40 hrs; format: functional
Summary of the method: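 P. falciparum NF-54 kept in RPMI-1640 with 25 mM Hepes, 1% D-glucose, 0.23% sodium bicarbonate, 10% heat-inactivated human serum; D-sorbitol (5%) synchronized to ring stage. ~1% ring parasitaemia, 3% haematocrit; compound […] µg/mL, duplicate wells, 37 °C candle jar, 36–40 h. Giemsa smears scored microscopically; MIC = concentration blocking full maturation to schizonts. Pyrimethamine reference.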

| SMILES | MIC |
| --- | --- |
| CN(CC(O)CNCc1ccccc1)S(=O)(=O)c1cccc2cnccc12 (centres undefined) | 10 µg/mL (≈ 25.9 µM) |
| O=S(=O)(c1ccccc1)N1CCN(c2ccccn2)CC1 | 10 µg/mL (≈ 33 µM) |
| O=S(=O)(c1ccccc1)N1CCN(c2ccc(Cl)cc2)CC1 | 10 µg/mL (≈ 29.7 µM) |
| CN(CC(O)CNCCc1ccc(O)cc1)S(=O)(=O)c1cccc2cnccc12 (centres undefined) | 50 µg/mL (≈ 120 µM) |
| CN(CC(O)CNCCCn1ccnc1)S(=O)(=O)c1cccc2cnccc12 (centres undefined) | 50 µg/mL (≈ 124 µM) |
| Cc1ccc(S(=O)(=O)NCCCn2ccnc2)cc1 | 10 µg/mL (≈ 35.8 µM) |
| O=S(=O)(c1cccc2cnccc12)N1CCN(CCO)CC1 | 50 µg/mL (≈ 156 µM) |
| COc1ccc(CCNS(=O)(=O)c2ccc(C)cc2)cc1OC | 10 µg/mL (≈ 29.8 µM) |
| CN1CCN(S(=O)(=O)c2ccc([N+](=O)[O-])cc2)CC1 | 10 µg/mL (≈ 35 µM) |
| O=S(=O)(NCCCN1CCOCC1)c1ccccc1 | 10 µg/mL (≈ 35.2 µM) |
| O=[N+]([O-])c1ccc(S(=O)(=O)N2CCN(c3ccccn3)CC2)cc1 | 10 µg/mL (≈ 28.7 µM) |
| CCc1nc(N)nc(N)c1-c1ccc(Cl)cc1 [PYRIMETHAMINE] | 10 µg/mL (≈ 40.2 µM) |
| O=[N+]([O-])c1ccc(S(=O)(=O)N2CCN(Cc3ccccc3)CC2)cc1 | 10 µg/mL (≈ 27.7 µM) |
| NCCN1CCN(S(=O)(=O)c2cccc3cnccc23)CC1 | 10 µg/mL (≈ 31.2 µM) |
| CN(CC(O)CNCCc1c[nH]c2ccccc12)S(=O)(=O)c1cccc2cnccc12 (centres undefined) | 10 µg/mL (≈ 22.8 µM) |
| Cc1ccc(S(=O)(=O)N2CCN(c3ccc(Cl)cc3)CC2)cc1 | 10 µg/mL (≈ 28.5 µM) |
| CN1CCN(S(=O)(=O)c2ccccc2)CC1 | 10 µg/mL (≈ 41.6 µM) |

| SMILES | MIC |
| --- | --- |
| COc1ccc(CCNCC(O)CN(C)S(=O)(=O)c2cccc3cnccc23)cc1OC (centres undefined) | 10 µg/mL (≈ 21.8 µM) |
| CN(CC(O)CNCc1ccccc1Cl)S(=O)(=O)c1cccc2cnccc12 (centres undefined) | 10 µg/mL (≈ 23.8 µM) |
| Cc1ccc(S(=O)(=O)N2CCN(CCO)CC2)cc1 | 10 µg/mL (≈ 35.2 µM) |
| O=[N+]([O-])c1ccc(S(=O)(=O)N2CCN(c3cccc(Cl)c3)CC2)cc1 | 10 µg/mL (≈ 26.2 µM) |
| CN(CC(O)CNCc1ccco1)S(=O)(=O)c1cccc2cnccc12 (centres undefined) | 10 µg/mL (≈ 26.6 µM) |
| O=[N+]([O-])c1ccc(S(=O)(=O)NCCCN2CCOCC2)cc1 | 10 µg/mL (≈ 30.4 µM) |
| O=[N+]([O-])c1ccc(S(=O)(=O)N2CCN(CCO)CC2)cc1 | 10 µg/mL (≈ 31.7 µM) |
| COc1ccc(CCNS(=O)(=O)c2ccccc2)cc1OC | 10 µg/mL (≈ 31.1 µM) |
| Cc1ccc(S(=O)(=O)NCCCN2CCOCC2)cc1 | 10 µg/mL (≈ 33.5 µM) |
| CN(CC(O)CNCc1ccc(Cl)cc1Cl)S(=O)(=O)c1cccc2cnccc12 (centres undefined) | 2 µg/mL (≈ 4.4 µM) |
| CN(CC(O)CNCc1ccc(Cl)cc1)S(=O)(=O)c1cccc2cnccc12 (centres undefined) | 10 µg/mL (≈ 23.8 µM) |
| Cc1ccc(S(=O)(=O)N2CCN(Cc3ccccc3)CC2)cc1 | 10 µg/mL (≈ 30.3 µM) |
| CN(CC(O)CNCc1ccc(Cl)c(Cl)c1)S(=O)(=O)c1cccc2cnccc12 (centres undefined) | 2 µg/mL (≈ 4.4 µM) |
| O=S(=O)(c1ccccc1)N1CCN(CCO)CC1 | 10 µg/mL (≈ 37 µM) |
| Cc1ccc(S(=O)(=O)N2CCN(C)CC2)cc1 | 10 µg/mL (≈ 39.3 µM) |
| COc1ccc(CCNS(=O)(=O)c2ccc([N+](=O)[O-])cc2)cc1OC | 10 µg/mL (≈ 27.3 µM) |
| COc1ccc(CCNCC(O)CN(C)S(=O)(=O)c2cccc3cnccc23)cc1 (centres undefined) | 10 µg/mL (≈ 23.3 µM) |

From ChEMBL document CHEMBL1143151, “Design, synthesis and antimalarial activity of benzene and isoquinoline sulfonamide derivatives” (2008)
